Source: ChEMBL document CHEMBL1127638, “Dibasic (amidinoaryl)propanoic acid derivatives as novel blood coagulation factor Xa inhibitors” (J Med Chem, 1994)

What was measured:
Prothrombin = Prothrombin (Homo sapiens, UniProt P00734); test: In vitro evaluation for the concentration needed for inhibiting thrombin by 50%
Coagulation factor X = Coagulation factor X (Homo sapiens, UniProt P00742); test: In vitro evaluation for the concentration needed for inhibiting factor Xa by 50%
[1] = In vitro evaluation for the concentration needed to double the Plasma recalcification clotting time; format: functional, Homo sapiens
Method in brief: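 Human plasma incubated with saline or inhibitor in saline for 2 min at 37 °C. Clotting started with 20 mM CaCl2 solution. Result given as the concentration that doubles plasma clotting time (CT2).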

Rattus norvegicus [2] = test: Ex vivo anticoagulant activity was measured by calculating the Activated partial thromboplastin time at 4 hr by dose of 300 mg/kg on oral administration in male Wistar rat; format: functional
Method in brief: (§1)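 Male Wistar rats (200-250 g), fasted overnight, given compound dissolved in water by stomach tube. Anesthetized with sodium thiopental (100 mg/kg, ip) 15 min after dosing. Jugular vein blood taken into trisodium citrate at several time points and centrifuged to platelet-poor plasma. APTT read after mixing plasma with saline and Platerin Plus activator, clotting started with 20 mM CaCl2. Reported as test/control ratio, mean ± SE, n = 4-5.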

Rattus norvegicus [3] = test: Ex vivo anticoagulant activity was measured by calculating the Activated partial thromboplastin time at 2 hr by dose of 300 mg/kg on oral administration in male Wistar rat; format: functional; method in brief: as §1
Rattus norvegicus [4] = test: Ex vivo anticoagulant activity was measured by calculating the Activated partial thromboplastin time at 0.5 hr by dose of 300 mg/kg on oral administration in male Wistar rat; format: functional; method in brief: as §1
Rattus norvegicus [5] = test: Ex vivo anticoagulant activity was measured by calculating the Activated partial thromboplastin time at 1 hr by dose of 300 mg/kg on oral administration in male Wistar rat; format: functional; method in brief: as §1
Rattus norvegicus [6] = test: Ex vivo anticoagulant activity was measured by calculating the Activated partial thromboplastin time (test/control) at 1 hr by dose of 100 mg/kg on oral administration in male Wistar rat; format: functional; method in brief: as §1
Rattus norvegicus [7] = test: Ex vivo anticoagulant activity was measured by calculating the Activated partial thromboplastin time (test/control) at 2 hr by dose of 100 mg/kg on oral administration in male Wistar rat; format: functional; method in brief: as §1
Rattus norvegicus [8] = test: Ex vivo anticoagulant activity was measured by calculating the Activated partial thromboplastin time (test/control) at 0.5 h by dose of 100 mg/kg on oral administration in male Wistar rat; format: functional; method in brief: as §1
Rattus norvegicus [9] = test: Ex vivo anticoagulant activity was measured by calculating the Activated partial thromboplastin time (test/control) at 4 hr by dose of 100 mg/kg on oral administration in male Wistar rat; format: functional; method in brief: as §1

Sequence of Coagulation factor X (P00742 41-179 limits assumed): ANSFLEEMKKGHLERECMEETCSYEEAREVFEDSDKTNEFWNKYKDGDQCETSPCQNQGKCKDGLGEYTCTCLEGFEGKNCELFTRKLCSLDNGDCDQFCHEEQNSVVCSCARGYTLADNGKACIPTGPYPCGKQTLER
Sequence of Coagulation factor X (P00742 235-488 limits assumed): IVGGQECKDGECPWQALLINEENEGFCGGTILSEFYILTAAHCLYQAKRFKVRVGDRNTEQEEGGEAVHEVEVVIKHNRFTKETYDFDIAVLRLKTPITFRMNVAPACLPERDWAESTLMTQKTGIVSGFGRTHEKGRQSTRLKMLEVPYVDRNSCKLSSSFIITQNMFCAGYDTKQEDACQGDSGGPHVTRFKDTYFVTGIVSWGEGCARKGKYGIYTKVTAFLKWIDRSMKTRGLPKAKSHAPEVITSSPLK

| Compound | IC50 (Prothrombin) [µM] | IC50 (Coagulation factor X) [µM] | CT2 [1] [µM] | further results |
| --- | --- | --- | --- | --- |
| N=C(N)c1ccc2ccc(CC(C(=O)O)c3ccc(O[C@H]4CCNC4)cc3)cc2c1 (some centres not stated) | > 1600 | 0.2 | 3.2 |  |
| CCOC(=O)C(Cc1cc2ccc(C(=N)N)cc2o1)c1ccc(O[C@H]2CCNC2)cc1 (some centres not stated) | 36 | 1.7 | 8.3 |  |
| CC(=N)N1CC[C@H](Oc2ccc([C@@H](Cc3ccc4ccc(C(=N)N)cc4c3)C(=O)O)cc2)C1 |  |  | 6 |  |
| CC(=N)N1CC[C@H](Oc2ccc(CCc3cc4cc(C(=N)N)ccc4o3)cc2)C1 | 4 | 0.64 | 1.2 |  |
| CC(=N)N1CC[C@H](Oc2ccc(C(Cc3ccc4cc(C(=N)N)ccc4c3)C(=O)O)cc2)C1 (some centres not stated) |  |  | 4.4 |  |
| N=C(N)c1ccc2oc(CCc3ccc(O[C@H]4CCNC4)cc3)cc2c1 | 100 | 0.94 | 7.5 |  |
| CC(=N)N1CC[C@H](Oc2ccc(C(Cc3ccc4ccc(C(=N)N)cc4c3)C(=O)O)cc2)C1 (some centres not stated) |  |  | 1.3 |  |
| N=C(N)c1ccc2cc(CC(C(=O)O)c3ccc(O[C@H]4CCNC4)cc3)oc2c1 (some centres not stated) | > 1000 | 1.7 | 16 |  |
| CC(=N)N1CC[C@H](Oc2ccc(C(Cc3cc4ccc(C(=N)N)cc4o3)C(=O)O)cc2)C1 (some centres not stated) | > 400 | 0.84 | 5.6 |  |
| CCOC(=O)C(Cc1ccc2ccc(C(=N)N)cc2c1)c1ccc(O[C@H]2CCNC2)cc1 (some centres not stated) | > 600 | 0.31 | 3.2 |  |
| CC(=N)N1CC[C@H](Oc2ccc(C(Cc3cc4cc(C(=N)N)ccc4o3)C(=O)O)cc2)C1 (some centres not stated) | 15 | 0.5 | 6 |  |
| CCOC(=O)C(Cc1ccc2cc(C(=N)N)ccc2c1)c1ccc(O[C@H]2CCNC2)cc1 (some centres not stated) | 38 | 4.2 | 12.4 |  |
| CCOC(=O)C(Cc1ccc(O[C@H]2CCNC2)cc1)c1cc2cc(C(=N)N)ccc2o1 (some centres not stated) | 20 | 52 | 31 | Tested/Control (Rattus norvegicus [2]): 1.05; Tested/Control (Rattus norvegicus [3]): 1.11; Tested/Control (Rattus norvegicus [4]): 0.98; Tested/Control (Rattus norvegicus [5]): 1.3 |
| N=C(N)c1ccc2cc(CC(C(=O)O)c3ccc(O[C@H]4CCNC4)cc3)ccc2c1 (some centres not stated) | > 100 | 4.1 | 22 |  |
| N=C(N)c1ccc2oc(CCc3cc4cc(C(=N)N)ccc4o3)cc2c1 | 5 | 0.1 | 1.6 |  |
| N=C(N)c1ccc2oc(CC(C(=O)O)c3ccc(O[C@H]4CCNC4)cc3)cc2c1 (some centres not stated) | 230 |  | 14 | Tested/Control (Rattus norvegicus [2]): 1.2; Tested/Control (Rattus norvegicus [3]): 1.25; Tested/Control (Rattus norvegicus [4]): 1.28; Tested/Control (Rattus norvegicus [5]): 1.4 |
| N=C(N)c1ccc2oc(C(Cc3ccc(O[C@H]4CCNC4)cc3)C(=O)O)cc2c1 (some centres not stated) | 9 | 45 | 14 | Tested/Control (Rattus norvegicus [2]): 1.16; Tested/Control (Rattus norvegicus [3]): 1.15; Tested/Control (Rattus norvegicus [5]): 1.33 |
| CCOC(=O)C(Cc1cc2cc(C(=N)N)ccc2o1)c1ccc(O[C@H]2CCNC2)cc1 (some centres not stated) | 21 | 1 | 20 | Tested/Control (Rattus norvegicus [2]): 1.21; Tested/Control (Rattus norvegicus [3]): 1.19; Tested/Control (Rattus norvegicus [4]): 1.17; Tested/Control (Rattus norvegicus [5]): 1.17 |
| CC(=N)N1CC[C@H](Oc2ccc([C@H](Cc3ccc4ccc(C(=N)N)cc4c3)C(=O)O)cc2)C1 [DX-9065A] |  |  | 0.5 | Tested/Control (Rattus norvegicus [6]): 1.51; Tested/Control (Rattus norvegicus [7]): 1.48; Tested/Control (Rattus norvegicus [8]): 1.63; Tested/Control (Rattus norvegicus [9]): 1.28 |
